The list is not random: actives were taken first. Their share in the collection is about 4.6%.
CHO parental Ca: signal in parental CHO cells, OX1R antagonist counter-screen; parental CHO-K1, ATP-induced calcium, Fluo-8 fluorescence; inhibition, % at 5.6 µM; 330,000 tested, 0.63% active;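 active = inhibition above that plate's mean sample inhibition plus 3 SD, cut at about 26% in these data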
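Material: Parental CHO cells | Reagent: ATP | Compound dosing: Single nominal dose of 5.6 µM per compound | Detection: Intracellular calcium via Fluo-8 no-wash fluorescent dye | Read-out: % inhibition of ATP-induced calcium mobilization | Benchmarks: Low control ATP plus DMSO, high control DMSO only | Replicates: Singlicate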
TAAR1 antag: antagonists of human TAAR1; Q96RJ0; CHO RD-HGA16 TAAR1, Fluo-8 calcium fluorescence, antagonist; inhibition, % at 3 µM; 360,000 tested, 1.5% active; AID 624466;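 active = inhibition above a per-plate cutoff, the mean inhibition of test compounds on that plate plus 3 SD, cut at about 49% in these data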
Target sequence (Q96RJ0 whole entry, looked up): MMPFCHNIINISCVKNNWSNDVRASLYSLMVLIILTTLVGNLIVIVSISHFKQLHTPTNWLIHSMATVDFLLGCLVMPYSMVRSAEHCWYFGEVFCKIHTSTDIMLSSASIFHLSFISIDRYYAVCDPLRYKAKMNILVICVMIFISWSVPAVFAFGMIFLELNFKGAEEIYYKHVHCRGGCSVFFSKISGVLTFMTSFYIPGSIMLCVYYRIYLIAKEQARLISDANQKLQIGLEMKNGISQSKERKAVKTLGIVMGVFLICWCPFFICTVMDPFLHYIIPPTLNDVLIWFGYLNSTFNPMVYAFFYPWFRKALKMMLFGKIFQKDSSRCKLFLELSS
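Test system: CHO RD-HGA16 cells bearing hTAAR1 | Reagent: β-PEA, EC80 | Compound dosing: 3 µM, single point | Schedule: Dye loading 75 min at 37 °C, then 30 min room temperature | Signal: Calcium fluorescence with Fluo-8 | Evaluation: Percent inhibition of PEA-evoked calcium signal, max/basal emission ratio | Control set: DMSO-only wells and EC80 β-PEA-stimulated wells | Repeats: Singlicate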
OX1R antag-1: blocks the human orexin 1 receptor; inhibition, % at 5 µM; 330,000 tested, 0.43% active; CHO/OX1R cells, Fluo-8 calcium fluorescence, orexin A;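 active = inhibition above its plate's threshold, mean inhibition of all tested compounds on the plate plus 3 SD, cut at about 37% in these data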
TAAR1 agonist: agonists of human TAAR1 | 360,000 tested, 0.99% active | activation, % at 3 µM | Q96RJ0 | CHO RD-HGA16 TAAR1, Fluo-8 calcium fluorescence; vehicle wells 0%, saturating PEA agonist 100%;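 active = activation above the mean activation of all test compounds in the run plus 3 SD, cut at about 38% in these data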
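Repeats: no replicates (n 1) | Material: CHO-derived RD-HGA16 cells with stable Gα16 and human TAAR1 | Technique: Kinetic Fluo-8 calcium fluorescence | Schedule: 17-24 h seeding, 75 min 37 °C dye, 30 min RT | Evaluation: % activation from peak over basal fluorescence ratio, DMSO-to-PEA scaled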
GPR7 antagonist: antagonists of human GPR7 (neuropeptides B/W receptor 1); GPR7-expressing cells, fluorescence antagonist assay; P48145; 290,000 tested, 1.1% active; inhibition, % at 4.4 µM; AID 1861; in the data active = inhibition above about 16%, passing the limit was not always enough;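 also: cells stimulated with the agonist NPW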
Target sequence (P48145 whole entry, looked up): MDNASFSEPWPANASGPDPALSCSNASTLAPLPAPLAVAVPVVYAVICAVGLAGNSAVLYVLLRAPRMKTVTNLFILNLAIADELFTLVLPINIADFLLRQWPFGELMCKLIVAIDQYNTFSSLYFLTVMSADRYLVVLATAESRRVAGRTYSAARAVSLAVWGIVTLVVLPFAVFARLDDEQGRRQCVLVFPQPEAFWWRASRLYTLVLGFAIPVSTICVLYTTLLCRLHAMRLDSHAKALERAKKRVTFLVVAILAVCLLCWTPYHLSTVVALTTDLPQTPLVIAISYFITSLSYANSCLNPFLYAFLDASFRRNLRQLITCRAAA
OX1R antag-2: antagonists of human orexin 1 receptor (OX1R); AID 485270; O43613; 330,000 tested, 1.8% active; OX1R-expressing cells, FRET antagonist read-out; inhibition, % at 6.6 µM; in the data active = inhibition mostly above about 38%, no sharp cut-off; inactive = mostly below about 40%
GPR7 antag conf: human GPR7 antagonism, confirmation assay; GPR7-expressing cells, calcium fluorescence antagonist mode; 2,400 tested, 52% active; AID 1952; shares compounds with GPR7 antagonist; inhibition, % at 4.4 µM; in the data active = inhibition above about 24%;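 also: stimulated with the GPR7 agonist NPW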
MCHR1 antag: counter-screen for GPR7 antagonists: antagonists of human MCHR1; shares compounds with GPR7 antagonist; 2,400 tested, 62% active; inhibition, % at 4.4 µM; AID 2148; MCHR1-expressing cells, fluorescence antagonist assay; in the data active = inhibition above about 22%
OX1R Ca confirm: confirmation of human orexin 1 receptor antagonists | shares compounds with OX1R antag-1 | CHO/OX1R cells, orexin A calcium Fluo-8 fluorescence | inhibition, % at 5 µM | 1,100 tested, 38% active; in the data active = inhibition above about 29%
CHO Ca triplic: counter-screen for OX1R antagonists: effect in parental CHO cells; shares compounds with OX1R antag-1; inhibition, % at 5.6 µM; parental CHO-K1, ATP-induced calcium, Fluo-8 fluorescence; AID 492965; 1,100 tested, 9.3% active;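 active = inhibition above a per-plate limit, the mean inhibition of that plate's test compounds plus 3 SD, cut at about 25% in these data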
TAAR1 ag confirm: confirmation of human TAAR1 agonists. shares compounds with TAAR1 agonist. CHO RD-HGA16 TAAR1, Fluo-8 calcium fluorescence; scaled: DMSO 0%, maximal phenethylamine 100%. activation, % at 3 µM. 2,400 tested, 82% active. AID 651783;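 active = activation above a cutoff set at the run's mean compound activation plus 3 SD, cut at about 39% in these data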
Ga16 ag counter: counter-screen for TAAR1 agonists: nonselective agonists in parental cells; shares compounds with TAAR1 agonist; CHO-Ga16 parental, Fluo-8 calcium fluorescence; normalized to maximal ATP response, DMSO zero; activation, % at 3 µM; 2,400 tested, 50% active; AID 651787;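 active = activation above the run cutoff, the mean activation over all tested wells plus 3 SD, cut at about 12% in these data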
TAAR1 desensitize: human TAAR1 agonist that also desensitizes the receptor; shares compounds with TAAR1 agonist; CHO RD-HGA16 hTAAR1, Fluo-8 calcium, beta-PEA response inhibition; inhibition, % at 3 µM; 2,400 tested, 46% active; AID 651951;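 active = inhibition above the run cutoff, the mean inhibition of all test compounds plus 3 SD, cut at about 49% in these data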;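 also: beta-PEA stimulus applied at its EC80; loss of beta-PEA calcium signal after compound pretreatment read as receptor desensitization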
Ga16 antag count: nonselective Ga16 antagonist in TAAR1 agonist counter-screen; shares compounds with TAAR1 agonist; CHO-Ga16 ATP-induced calcium, Fluo-8 fluorescence; inhibition, % at 3 µM; 2,400 tested, 39% active; AID 651952;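 active = inhibition above the plate's mean compound inhibition plus 3 SD, computed per plate, cut at about 22% in these data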
Numbers stand for hits; - = inactive; . = no result given.

SMILES	CHO parental Ca	TAAR1 antag	OX1R antag-1	TAAR1 agonist	GPR7 antagonist	OX1R antag-2	GPR7 antag conf	MCHR1 antag	OX1R Ca confirm	CHO Ca triplic	TAAR1 ag confirm	Ga16 ag counter	TAAR1 desensitize	Ga16 antag count
CCOC(=O)c1ccc(NC(=O)COc2ccccc2CNCCc2ccccc2)cc1	-	-	-	81.0	31.3	-	46.5	73.3	.	.	111.3	22.8	85.3	27.3
COc1ccc([N+](=O)[O-])cc1C(=O)C(=O)c1ccccc1	-	-	-	-	-	-	.	.	.	.	.	.	.	.
O=C(C1CCCCC1)N1CCN=C1SCc1cccnc1	-	-	-	-	-	-	.	.	.	.	.	.	.	.
Cc1ccccc1NC(=S)N1CCN(c2ccccc2C)CC1	-	-	-	-	-	-	.	.	.	.	.	.	.	.
Cc1c(C)n(CC(O)CN2CCCCCC2)c2ccccc12 (stereo not drawn)	-	-	-	-	-	-	.	.	.	.	.	.	.	.
CC(C)C(=O)Nc1ccc(C(=O)Nc2ccc(S(=O)(=O)N3CCOCC3)cc2)cc1	-	.	-	.	-	-	.	.	.	.	.	.	.	.
N=c1c2c(-c3ccccc3)c(-c3ccccc3)n(Cc3ccco3)c2ncn1Cc1ccco1	-	-	-	86.2	37.4	-	79.1	99.9	.	.	90.8	54.2	75.1	37.3
COc1cccc(NC(=O)c2nnn(Cc3ccc(Br)cc3F)c2N)c1	-	53	-	59	24	-	53	53	.	.	76	32	59	36
O=C(NCCN1CCOCC1)c1ccccc1N1C(=O)[C@@H]2Cc3c([nH]c4ccccc34)C(c3ccccc3)N2C1=O (stereo partly drawn)	-	-	-	-	-	-	.	.	.	.	.	.	.	.
O=C(Cn1cnc([N+](=O)[O-])c1)NCCc1ccccc1	-	.	-	.	-	-	.	.	.	.	.	-	.	-
O=S(=O)(NCc1ccccc1)c1ccc(S(=O)(=O)N(Cc2ccccn2)C2CCCC2)cc1	-	-	50	-	-	-	.	.	-	-	.	.	.	.
COc1ccc(NC(=O)COc2ccccc2Cc2ccccc2)cc1S(N)(=O)=O	-	-	-	-	42	-	45	57	-	-	.	.	.	.
Cc1ccc(-n2c(SCC(N)=O)nnc2-c2ccc(S(=O)(=O)N3CCCCC3)cc2)c(C)c1	-	-	-	38	35	-	45	-	.	.	-	16	-	34
COc1ccc(NC(=O)C2CCCN(C(=O)c3ccc(Cl)cc3)C2)cc1S(=O)(=O)N(C)C (stereo not drawn)	-	-	-	-	.	-	.	.	.	.	.	.	.	.
COc1cc(C)c(NC(=O)COc2cccc3c2OC(C)(C)C3)cc1OC	-	.	-	.	.	-	.	.	.	.	.	.	.	.
O=C(c1ccco1)N1CCN(c2ncccn2)CC1	-	-	-	-	-	-	.	.	-	-	.	.	.	.
O=C(Nc1ccccc1)Nc1cccc(C(F)(F)F)c1	-	-	-	-	27	-	41	61	-	-	.	.	.	.
COC(=O)c1c(NC(=O)CN2CCC(C(N)=O)CC2)c2c(C)cccc2n1C	-	-	-	-	-	-	.	.	.	.	.	.	.	.
Cc1cc(N2CCC(C)CC2)nc(NCc2ccccc2)n1	-	-	-	60	30	-	58	83	.	.	67	34	53	31
CCC(=O)N/N=C/c1ccc(-c2ccc([N+](=O)[O-])cc2)o1	-	-	-	-	-	-	.	.	.	.	.	.	.	.
COc1cc(-c2noc(C)c2-c2ccc(N(C)C)nc2)cc(OC)c1OC	-	54	-	96	60	75	69	67	.	.	84	48	54	31
O=C(CN(C(=O)c1ccccc1Cl)C1CCCCC1)Nc1ccc(Cl)c([N+](=O)[O-])c1	-	-	-	-	-	-	.	.	-	-	.	.	.	.
CC(C)Cc1ccc(C(C)C(=O)Nc2nccs2)cc1 (stereo not drawn)	43	74	49	105	63	-	78	78	.	.	103	50	81	50
Cc1cc(C)nc(/N=C(\N)Nc2cccc(OCc3ccccc3)c2)n1	40.1	106.8	73.4	124.3	96.9	-	91.4	105.2	.	.	112.5	83.2	105.7	90.0
O=C(CN1CCC(c2nc3ccccc3s2)CC1)NCc1cccs1	-	-	52	-	48	-	39	57	-	-	.	.	.	.
SMILES	CHO parental Ca	TAAR1 antag	OX1R antag-1	TAAR1 agonist	GPR7 antagonist	OX1R antag-2	GPR7 antag conf	MCHR1 antag	OX1R Ca confirm	CHO Ca triplic	TAAR1 ag confirm	Ga16 ag counter	TAAR1 desensitize	Ga16 antag count
O=C(COC(=O)c1ccccc1NCc1ccco1)Nc1ccc2c(c1)OCO2	-	-	-	-	-	-	.	.	.	.	.	.	.	.
O=C(NCCc1ccccc1)c1cnc2n(c1=O)CCS2	-	.	-	.	-	-	.	.	.	.	.	-	.	-
Cc1cc(C)nc(/N=C(\N)Nc2ccc(OCCC(C)C)cc2)n1	68.0	103.0	93.9	145.5	100.5	-	96.9	105.6	.	.	126.8	102.6	105.2	93.2
COc1ccc(NC(=O)CN(C)C(=O)c2cccc(S(=O)(=O)N3CCN(Cc4ccccc4)CC3)c2)cc1	-	.	-	.	35.3	-	31.0	45.9	.	.	.	.	.	.
O=C(NCc1ccco1)C(=O)c1cn(CC(=O)N2CCCC2)c2ccccc12	-	-	-	-	-	-	.	.	.	.	.	.	.	.
O=c1[nH]cnc2nn(-c3ccccc3)nc12	-	-	-	-	-	-	.	.	.	.	.	.	.	.
CN(C)S(=O)(=O)c1cccc(COC(=O)CCNC(=O)c2ccc([N+](=O)[O-])cc2)c1	-	-	-	-	.	-	.	.	.	.	.	.	.	.
O=C(NCCSc1c[nH]c2ccccc12)c1ccco1	-	-	-	-	-	-	.	.	.	.	.	.	.	.
Cc1cc(C(=O)NC2CC(C)(C)Cc3c2cnn3-c2ccc(F)cc2)no1 (stereo not drawn)	-	-	-	-	-	-	.	.	.	.	.	.	.	.
O=C(Nc1ccccc1)Nc1ccno1	-	-	-	48.3	26.8	-	-	-	.	.	86.7	-	67.2	-
